Our source for the Relative rate and inhibition values is ChEMBL document CHEMBL1124043, “Pyrido[2,1-b]quinazolinecarboxamide derivatives as platelet activating factor antagonists” (J Med Chem, 1988).

For data set [1], the species on record is Cavia porcellus. Briefly: Relative rate of hydrolysis in guinea pig whole liver homogenates. The format is ADME. Put shortly: (§1)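 Whole liver homogenate, equivalent to 21 mg fresh liver, in 40 mM potassium phosphate pH 7.4 with 0.4 mM substrate, final volume 1.0 mL. Incubated 10 min at 37 °C, then quenched with acetonitrile-methanol (9:1). Amine product measured in the supernatant by HPLC. Unincubated and no-substrate controls run in parallel. Rate expressed as nmol formed/10 min per 21 mg liver.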

The test system of data set [2] is Platelet-activating factor receptor (Canis familiaris). Briefly: Percent inhibition of binding of platelet activating factor (PAF) to dog platelets using [3H]PAF as radioligand at a concentration of 1 uM. To be noted: Canis lupus familiaris.
Data set [3] is filed under the species Canis familiaris. Briefly: Relative rate of hydrolysis in dog whole liver homogenates. The format is ADME, Canis lupus familiaris. The procedure, abridged:
as §1

The nature of data set [4]: Relative rate of hydrolysis in squirrel monkey whole liver homogenates. The format is ADME, tissue-based. To be noted: saimiri, tissue homogenate. Put shortly: as §1

Turning to `CC(C)c1ccc2nc3ccc(C(=O)NC(C)(C)CCCc4cccnc4)cn3c(=O)c2c1`, the Relative rate in data set [1] was below 0.01.
As to `Cc1cc2nc3ccc(C(=O)NCCCCc4ccc[n+](C)c4)cn3c(=O)c2cc1C`, the inhibition in data set [2] is 0%.
Still for that read-out and setting: with `CC(C)c1ccc2nc3ccc(CNCCCCc4cccnc4)cn3c(=O)c2c1` the figure was 15%.
For `CC(C)c1ccc2nc3ccc(C(=O)N[C@H](C)CCCc4cccnc4)cn3c(=O)c2c1`, the results for the Relative rate in data set [1], in data set [3] and in data set [4] were 0.063, below 0.01 and below 0.01, respectively.
The compound `CC(C)c1ccc2nc3ccc(S(=O)(=O)NCCCCc4cccnc4)cn3c(=O)c2c1` registered an inhibition in data set [2] of 7%.
On the same count and under the same terms, to `CC(C)c1ccc2nc3ccc(C(=O)NCCCCCCCc4cccnc4)cn3c(=O)c2c1` belongs 19%.
In turn, `Cc1cc2nc3ccc(C(=O)NCCCCc4ccccc4)cn3c(=O)c2cc1C` returned an inhibition in data set [2] of 4%.
The same measure, in the same setting: with `CC(C)c1ccc2nc3ccc(C(=O)NCCCCCc4cccnc4)cn3c(=O)c2c1` the figure was 9%.
Still for that read-out and setting: with `Cc1cc2nc3ccc(C(=O)NCCCCc4cnc[n+](C)c4)cn3c(=O)c2cc1C` the figure was 0%.
Regarding `CC(CCCc1cccnc1)NC(=O)c1ccc2nc3ccc(C(C)C)cc3c(=O)n2c1` (racemic), the Relative rate is 0.35 in data set [1], 1.9 in data set [3] and 0.49 in data set [4].
The compound `CC(C)c1ccc2nc3ccc(C(=O)NCCCCc4cccnc4)cn3c(=O)c2c1` registered a Relative rate in data set [1] of 1.
For the compound `CC(C)c1ccc2nc3ccc(C(=O)N[C@@H](C)CCCc4cccnc4)cn3c(=O)c2c1`, the values for the Relative rate in data set [1], in data set [3] and in data set [4] were 0.5, 1.9 and 0.26, respectively.
For `CC(C)c1ccc2nc3ccc(CCCCCCc4cccnc4)cn3c(=O)c2c1`, the inhibition in data set [2] was found to be 15%.
Still for that read-out and setting: with `CC(C)c1ccc2nc3ccc(C(=O)NCCCc4cccnc4)cn3c(=O)c2c1` the figure was 5%.

One may read the inhibition as the share of the control response that was lost under treatment.
